What all share (format): functional
The subject of experiment [1] is Escherichia coli. Description: Antimicrobial activity against Escherichia coli DH5[alpha] transformed with pAC-ges1 plasmid encoding Beta-lactamase GES-2 E104, N170 mutant by Etest method.
Experiment [2] has as its system Escherichia coli. Description: Antimicrobial activity against Escherichia coli DH5[alpha] by Etest method.
In experiment [3] the test system is Escherichia coli. Kind of experiment: Antimicrobial activity against Escherichia coli DH5[alpha] transformed with pAC-ges1 plasmid encoding Beta-lactamase GES-6 K104, S170 mutant by Etest method.
The test system of experiment [4] is Escherichia coli. Description: Antimicrobial activity against Escherichia coli DH5[alpha] transformed with pAC-ges1 plasmid encoding Beta-lactamase GES-6 K104, S170 mutant in presence of at 2 ug/ml clavulanic acid by Etest method.
Experiment [5] concerns Escherichia coli. Kind of experiment: Antimicrobial activity against Escherichia coli DH5[alpha] transformed with pAC-ges1 plasmid encoding Beta-lactamase GES-7 K104, G170 mutant by Etest method.
Experiment [6] relates to Escherichia coli. Description: Antimicrobial activity against Escherichia coli DH5[alpha] transformed with pAC-ges1 plasmid encoding Beta-lactamase GES-7 K104, G170 mutant in presence of at 2 ug/ml clavulanic acid by Etest method.
Experiment [7] relates to Escherichia coli. Kind of experiment: Antimicrobial activity against Escherichia coli DH5[alpha] in presence of at 2 ug/ml clavulanic acid by Etest method.
Experiment [8] concerns Escherichia coli. Kind of experiment: Antimicrobial activity against Escherichia coli DH5[alpha] transformed with pAC-ges1 plasmid encoding Beta-lactamase GES-2 E104, N170 mutant in presence of at 2 ug/ml clavulanic acid by Etest method. The method, boiled down:
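MIC read by Etest per the manufacturer's instructions. Host was E. coli DH5α carrying the bla_GES gene cloned into the chloramphenicol- and tetracycline-resistant vector pACYC184, with the high-copy plasmid pBC-ges1 as the gene source. The inhibitor was held at a fixed 2 μg/ml.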

In experiment [9] the test system is Escherichia coli. Description: Antimicrobial activity against Escherichia coli DH5[alpha] transformed with pAC-ges1 plasmid encoding Beta-lactamase GES-13 K104, N170 mutant by Etest method.
Experiment [10] relates to Escherichia coli. Description: Antimicrobial activity against Escherichia coli DH5[alpha] transformed with pAC-ges1 plasmid encoding Beta-lactamase GES-1 E104, G170 mutant in presence of at 2 ug/ml clavulanic acid by Etest method.
In experiment [11] the test system is Escherichia coli. Description: Antimicrobial activity against Escherichia coli DH5[alpha] transformed with pAC-ges1 plasmid encoding Beta-lactamase GES-13 K104, N170 mutant in presence of at 2 ug/ml clavulanic acid by Etest method.
For experiment [12], the system named is Escherichia coli. Kind of experiment: Antimicrobial activity against Escherichia coli DH5[alpha] transformed with pAC-ges1 plasmid encoding Beta-lactamase GES-1 E104, G170 mutant by Etest method.
In experiment [13] the test system is Escherichia coli. Description: Antimicrobial activity against Escherichia coli DH5[alpha] transformed with pAC-ges1 plasmid encoding Beta-lactamase GES-5 E104, S170 mutant by Etest method.
Experiment [14] has as its system Escherichia coli. Kind of experiment: Antimicrobial activity against Escherichia coli DH5[alpha] transformed with pAC-ges1 plasmid encoding Beta-lactamase GES-5 E104, S170 mutant in presence of at 2 ug/ml clavulanic acid by Etest method.
Experiment [15] has as its system Escherichia coli. Kind of experiment: Antimicrobial activity against Escherichia coli DH5[alpha] transformed with pAC-ges1 plasmid encoding Beta-lactamase GES-6 K104, S170 mutant in presence of at 4 ug/ml Tazobactam by Etest method. The method, boiled down: (§1)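 E. coli DH5α host, either untransformed or carrying pACYC184-based clones of the GES variant genes; the source gene came from integron plasmid pBC-ges1. MICs were read by Etest following the manufacturer's recommendations, with the inhibitor held at a fixed 4 μg/ml.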

The test system of experiment [16] is Escherichia coli. Description: Antimicrobial activity against Escherichia coli DH5[alpha] transformed with pAC-ges1 plasmid encoding Beta-lactamase GES-13 K104, N170 mutant in presence of at 4 ug/ml Tazobactam by Etest method. The method, boiled down: as §1
Experiment [17] relates to Escherichia coli. Description: Antimicrobial activity against Escherichia coli DH5[alpha] transformed with pAC-ges1 plasmid encoding Beta-lactamase GES-1 E104, G170 mutant in presence of at 4 ug/ml Tazobactam by Etest method. The essentials: as §1
Experiment [18] relates to Escherichia coli. Description: Antimicrobial activity against Escherichia coli DH5[alpha] transformed with pAC-ges1 plasmid encoding Beta-lactamase GES-2 E104, N170 mutant in presence of at 4 ug/ml Tazobactam by Etest method. The essentials:
as §1

The subject of experiment [19] is Escherichia coli. Description: Antimicrobial activity against Escherichia coli DH5[alpha] transformed with pAC-ges1 plasmid encoding Beta-lactamase GES-7 K104, G170 mutant in presence of at 4 ug/ml Tazobactam by Etest method. The method, boiled down: as §1
For experiment [20], the system named is Escherichia coli. Kind of experiment: Antimicrobial activity against Escherichia coli DH5[alpha] transformed with pAC-ges1 plasmid encoding Beta-lactamase GES-5 E104, S170 mutant in presence of at 4 ug/ml Tazobactam by Etest method. The essentials: as §1
The test system of experiment [21] is Escherichia coli. Kind of experiment: Antimicrobial activity against Escherichia coli DH5[alpha] in presence of at 4 ug/ml Tazobactam by Etest method. The essentials: as §1

The structures appear in SMILES notation. Values after ≈ are worked out from the molar mass of the structure shown. Some results are limits rather than exact numbers.

Usually MIC stands for the least concentration at which growth counts as inhibited. For the molecule `CC1(C)S[C@@H]2[C@H](NC(=O)[C@H](C(=O)O)c3ccsc3)C(=O)N2[C@H]1C(=O)O` [TICARCILLIN], the MIC in the experiment with Escherichia coli [1] is over 256 µg/mL; against Escherichia coli [2] it was 4 µg/mL (≈ 10.4 µM); against Escherichia coli [3], over 256 µg/mL; in the experiment with Escherichia coli [4] it was over 256 µg/mL; with Escherichia coli [5], over 256 µg/mL; in the experiment on Escherichia coli [6], over 256 µg/mL. Also, the MIC was 4 µg/mL in the experiment on Escherichia coli [7]; 1.5 µg/mL with Escherichia coli [8]; over 256 µg/mL in the experiment on Escherichia coli [9]; 6 µg/mL in the experiment with Escherichia coli [10]; 8 µg/mL in the experiment with Escherichia coli [11]; over 256 µg/mL in the experiment on Escherichia coli [12]. In addition, the values for the minimal inhibitory concentration (MIC) with Escherichia coli [13] and with Escherichia coli [14] were over 256 µg/mL and 16 µg/mL, respectively.

Turning to `CCN1CCN(C(=O)N[C@@H](C(=O)N[C@@H]2C(=O)N3[C@@H]2SC(C)(C)[C@@H]3C(=O)O)c2ccccc2)C(=O)C1=O` [PIPERACILLIN], the MIC amounted to 2 µg/mL with Escherichia coli [15]; 1 µg/mL with Escherichia coli [16]; 4 µg/mL (≈ 7.73 µM) against Escherichia coli [1]; 1 µg/mL in the experiment on Escherichia coli [17]; 4 µg/mL (≈ 7.73 µM) in the experiment with Escherichia coli [2]; 12 µg/mL (≈ 23.2 µM) against Escherichia coli [3]. Also, the MIC with Escherichia coli [18] was 1 µg/mL; against Escherichia coli [5], 12 µg/mL (≈ 23.2 µM); in the experiment with Escherichia coli [19], 1 µg/mL; in the experiment on Escherichia coli [20] it was 2 µg/mL; with Escherichia coli [9], 8 µg/mL (≈ 15.5 µM); in the experiment on Escherichia coli [12], 8 µg/mL (≈ 15.5 µM). The results for the MIC in the experiment with Escherichia coli [13] and with Escherichia coli [21] were 8 µg/mL (≈ 15.5 µM) and 1 µg/mL, respectively.

The record behind these values is ChEMBL document CHEMBL1687781, “Comparative biochemical and computational study of the role of naturally occurring mutations at Ambler positions 104 and 170 in GES β-lactamases” (Antimicrob Agents Chemother, 2010).
